Source: PubChem BioAssay (Broad Institute)
Shown are actives, neighbours in structure and some others; about 3.7% of the full set was active somewhere.
DENV2 CPE – DENV2-induced cell death inhibition. CPE inhibition, % at 9.99 µM. 1.7% of 350,000 active. AID 651640. DENV2-infected cells, cytopathic effect rescue, plate reader; in the data active = CPE inhibition above about 20%, passing the limit was not always enough; inconclusive = no clear call, values can overlap the other calls; tested in BHK-21 cells;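 note: 0% = median of neutral control wells and 100% = median of positive control wells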
FGF22 binding – binders of recombinant human FGF22 by thermal shift; Q9HCT0; SYPRO orange fluorescence; percent of sucrose octasulfate shift, DMSO zero; activity (Tm shift, normalised), % at 9.99 µM; 1.5% of 340,000 active; AID 651658;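 active = mean Tm shift, scaled 0 neutral to 100 positive control, at about 1.3% or above, every replicate too, limit read from the data; inconclusive = no clear call, values can overlap the other calls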
Target sequence (Q9HCT0 whole entry, looked up): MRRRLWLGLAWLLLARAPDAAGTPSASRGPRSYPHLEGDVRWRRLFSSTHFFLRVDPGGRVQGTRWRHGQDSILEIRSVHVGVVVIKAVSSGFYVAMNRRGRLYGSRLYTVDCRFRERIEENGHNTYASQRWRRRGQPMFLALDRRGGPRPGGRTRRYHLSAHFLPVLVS
E-selectin induc – E-selectin induction on HUVECs; P16581; HUVEC E-selectin immunofluorescence imaging; normalized: neutral wells 0, TNF-alpha wells 100; activation, % at 7.58 µM; 0.37% of 260,000 active; AID 686992;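 active = mean E-selectin-positive cell signal at least 10% of the positive control, reached in at least 60% of replicates, without over 20% cell loss; inconclusive = no rule given, readout overlaps actives, possibly toxicity-flagged; inactive = the rest, including those meeting only one limit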
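Assay system: HUVEC, human umbilical vein endothelial cells / Amount: 3,000 HUVEC/well / Controls: TNF-alpha positive control, DMSO neutral control / Compound dosing: single concentration / Medium: EGM-2 over gelatin coat / Evaluation: percent E-selectin-positive cells / Signal: immunofluorescence imaging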
CFTR F508del cor – CFTR F508del correction in bronchial cells. CFBE cells, YFP halide quenching; stimulated with forskolin plus potentiator P3; % fluorescence drop versus neutral controls. activity (quench increase), % at 7.58 µM. 0.36% of 350,000 active. AID 720511;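 active = mean added fluorescence quench of at least 8% versus neutral control, with both replicates also reaching 8%; inconclusive = only one of the mean or replicate conditions met; inactive = mean below 8% and not both replicates reaching 8%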;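 note: cells transiently co-express mutant CFTR-F508del with the halide-sensitive YFP; corrector assay measuring rescue of mutant channel to the surface after 24 h compound exposure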
ERAP1 HTS inh – blocks human ERAP1 aminopeptidase activity. 0.15% of 340,000 active. recombinant ERAP1, Leu-AMC fluorescence, 60 min. inhibition, % at 10.7 µM;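 active = mean replicate inhibition of at least 30%, or all replicates individually reaching that 30% level; inactive = mean below 30% and not every replicate reaching it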;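 note: 0% = neutral control wells and 100% = L-leucinethiol positive control wells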
Starred values were filed as active, the others as inactive; ! = a repeat was not active.

What do the screens show for `CCc1cc(-c2n[nH]c(C)c2-c2nc3ccccc3n2C)c(O)cc1O`?
DENV2 CPE: 3.8; FGF22 binding: -0.1; CFTR F508del cor: -1.0; ERAP1 HTS inh: 5.5

Results for COc1ccc(NC(=O)N(C)C[C@@H]2Oc3ccc(NC(=O)c4ccncc4)cc3C(=O)N([C@@H](C)CO)C[C@H]2C)cc1 ?
DENV2 CPE: 3.2; FGF22 binding: -0.3; E-selectin induc: -8.4; CFTR F508del cor: 1.2; ERAP1 HTS inh: 8.9

What do the screens show for `O=c1cc(-c2ccccc2)nc2cc(-c3ccc(F)cc3)[nH]n12`?
DENV2 CPE: -2.4; FGF22 binding: 0.0; CFTR F508del cor: -0.9; ERAP1 HTS inh: -1.6

What do the screens show for `COc1ccc(C(=O)Nc2ccc(C(F)(F)F)n(C)c2=O)cc1`?
DENV2 CPE: -4.0; FGF22 binding: 44.0*; CFTR F508del cor: -0.5; ERAP1 HTS inh: 2.6

Results for COc1ccc(CN(C)C[C@@H]2OCCCC[C@H](C)Oc3ccc(NC(=O)CCC(F)(F)F)cc3C(=O)N([C@H](C)CO)C[C@H]2C)cc1 ?
DENV2 CPE: 61.7*; FGF22 binding: 0.6; E-selectin induc: 0.1; CFTR F508del cor: -2.2; ERAP1 HTS inh: -0.9

How did O=C(C[C@H]1CC[C@@H]2[C@H](COC[C@H](O)CN2C(=O)c2ccncc2)O1)NCc1cc(F)cc(F)c1 do in these assays?
DENV2 CPE: 8.7; FGF22 binding: 0.3; E-selectin induc: -0.2; CFTR F508del cor: -3.6; ERAP1 HTS inh: -2.2

Results for C[C@H](CO)N1C[C@H](C)[C@H](CN(C)C(=O)Nc2ccc3c(c2)OCCO3)OCc2cn(nn2)CCCC1=O ?
DENV2 CPE: 1.6; FGF22 binding: 0.0; E-selectin induc: 0.0; CFTR F508del cor: -3.6; ERAP1 HTS inh: 0.1

How did CCc1c(C)[nH]c(C(=O)OCc2ccccc2)c1C do in these assays?
DENV2 CPE: 16.2; FGF22 binding: 42.9*; CFTR F508del cor: 3.0; ERAP1 HTS inh: -3.3

Results for CC(/C=N\N1CCN(Cc2ccc(C)cc2)CC1)=C\c1ccccc1 ?
DENV2 CPE: 0.2; FGF22 binding: 43.8*; CFTR F508del cor: -1.7; ERAP1 HTS inh: -1.6

What do the screens show for `CC(=O)N1Cc2cc(C(=O)NCC(F)(F)F)nc(-c3cccc(-c4cccnc4)c3)c2[C@@H]1CCO`?
DENV2 CPE: inconclusive; FGF22 binding: -0.3; E-selectin induc: 1.7; CFTR F508del cor: 8.9*!; ERAP1 HTS inh: 4.1

Results for O=C(NNC(=O)C12CC3CC(CC(C3)C1)C2)c1cccc([N+](=O)[O-])c1 ?
DENV2 CPE: 20.3*; FGF22 binding: -0.2; CFTR F508del cor: -2.1; ERAP1 HTS inh: -4.4

How did COc1ccc(CN(C)Cc2c(O)ccc3cc(Br)ccc23)cc1OC do in these assays?
DENV2 CPE: -1.5; FGF22 binding: 1.7*; CFTR F508del cor: -0.7; ERAP1 HTS inh: 4.1

How did Cc1c2ccncc2cc2c1[nH]c1ccccc12 do in these assays?
DENV2 CPE: 1.3; FGF22 binding: 0.2; E-selectin induc: 3.2; CFTR F508del cor: 11.6*; ERAP1 HTS inh: 2.8

How did NC1=NC(=O)/C(=C\c2cccnc2)S1 do in these assays?
DENV2 CPE: -0.6; FGF22 binding: -0.1; E-selectin induc: -2.3; CFTR F508del cor: -0.2; ERAP1 HTS inh: 4.6

Results for CN(c1cccnc1)c1ccc(NC(=O)Cc2c[nH]c3ccccc23)cc1-c1ccc(F)c(F)c1 ?
DENV2 CPE: 0.8; FGF22 binding: 0.2; E-selectin induc: 1.5; CFTR F508del cor: -1.8; ERAP1 HTS inh: 1.1

What do the screens show for `CCCNC(=O)N1CC2(CCN(CC3CCCC3)CC2)c2c([nH]c3cc(OC)ccc23)[C@@H]1CO`?
DENV2 CPE: 29.8*; FGF22 binding: -0.1; E-selectin induc: -0.2; CFTR F508del cor: -0.3; ERAP1 HTS inh: 0.6

How did Cc1ccc(S(=O)(=O)NCC[C@@H]2CC[C@H](NS(=O)(=O)c3ccccc3Cl)[C@@H](CO)O2)cc1 do in these assays?
DENV2 CPE: 2.6; FGF22 binding: -0.2; E-selectin induc: 0.2; CFTR F508del cor: 2.5; ERAP1 HTS inh: 0.7

Results for CO[C@H]1CN(C)C(=O)c2cc(NC(=O)Nc3ccccc3F)ccc2OC[C@H](C)NC[C@@H]1C ?
DENV2 CPE: 3.2; FGF22 binding: 1.0; E-selectin induc: -0.1; CFTR F508del cor: 0.0; ERAP1 HTS inh: -6.5

What do the screens show for `O=C(Nc1ccccc1)O[C@@H]1C[C@H]2CCCC(=O)N3CC[C@@H](C1)[C@@H]23`?
DENV2 CPE: 9.6; FGF22 binding: 0.5; E-selectin induc: 0.6; CFTR F508del cor: -1.1; ERAP1 HTS inh: 2.6

Results for Cc1ccccc1-n1c(=S)[nH]c2nc3c(cc2c1=O)COC(C)(C)C3 ?
DENV2 CPE: -6.0; FGF22 binding: -0.1; E-selectin induc: 0.0; CFTR F508del cor: 0.2

How did O=C(Nc1cccc(F)c1)N1CCCCN2[C@@H](CO)[C@H](c3ccc(C#CC4CC4)cc3)[C@@H]2C1 do in these assays?
DENV2 CPE: 3.2; FGF22 binding: -0.7; E-selectin induc: -0.6; CFTR F508del cor: 8.6*; ERAP1 HTS inh: 2.0

Results for CCn1c(=N)n(CC(O)COc2ccc(C)cc2)c2ccccc21 (configuration not stated) ?
DENV2 CPE: 1.7; FGF22 binding: -0.1; E-selectin induc: -0.1; CFTR F508del cor: -0.1; ERAP1 HTS inh: -1.1

Results for Cc1noc(C)c1S(=O)(=O)Nc1ccc2c(c1)C(=O)N([C@@H](C)CO)C[C@@H](C)[C@H](CN(C)Cc1ccc(Oc3ccccc3)cc1)O2 ?
DENV2 CPE: -2.4; FGF22 binding: -0.3; E-selectin induc: -1.9; CFTR F508del cor: -1.2; ERAP1 HTS inh: 1.0

How did O=C(N[C@H]1CC[C@@H](CCNC(=O)C2CC2)O[C@@H]1CO)c1ccccn1 do in these assays?
DENV2 CPE: -5.8; FGF22 binding: 0.5; E-selectin induc: 0.0; CFTR F508del cor: 1.3; ERAP1 HTS inh: -1.2

What do the screens show for `CCCCCC(=C/c1ccccc1)/C=N/Nc1ccc(S(=O)(=O)N2CCOCC2)cc1[N+](=O)[O-]`?
DENV2 CPE: 32.2*; FGF22 binding: -0.2; E-selectin induc: -0.6; CFTR F508del cor: 2.6; ERAP1 HTS inh: -3.1
